Assay results: PubChem BioAssay AID540281 (Sanford-Burnham Center for Chemical Genomics, 2011)
Values joined by “and” are separate entries in the source; they are usually repeats but may differ in a detail not shown here. Identical values can stand only once. The whole screen tested about 2,500 compounds, of which about 1,500 (60%) were called active.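 How the source made its calls: active means inhibition of at least 30% at 20 µM; inactive means the rest.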 The set was probably picked from earlier hits. Not all results are given here.

These compounds were tested against Carboxy-terminal domain RNA polymerase II polypeptide A small phosphatase 1 (Homo sapiens) (UniProt Q9GZU7) (assay: SCP1 dephosphorylation blockade at one dose – biochemical, colorimetric, single concentration, confirmation (AID 540281;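 further: plate controls were DMSO with enzyme for no effect and buffer wells lacking enzyme for full effect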)). Settings: recombinant SCP-1 catalytic domain, phosphate release, malachite green absorbance; at 20 µM; active compounds read high.
Chain of Carboxy-terminal domain RNA polymerase II polypeptide A small phosphatase 1 (Homo sapiens) (Q9GZU7 76-261 limits assumed): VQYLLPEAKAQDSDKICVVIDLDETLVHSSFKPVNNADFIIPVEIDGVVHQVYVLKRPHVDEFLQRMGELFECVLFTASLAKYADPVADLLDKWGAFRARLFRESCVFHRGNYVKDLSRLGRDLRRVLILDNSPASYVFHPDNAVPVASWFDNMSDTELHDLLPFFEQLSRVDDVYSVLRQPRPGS
Procedure, shortened: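 Material: SCP-1 enzyme, residues 76-261; Times: 45 min phosphatase reaction at RT; Reagent: Phospho-17-mer peptide substrate; Dosing: single 20 µM final compound concentration, 1.0% DMSO; Medium: Acidic Tris acetate with 10 mM MgCl2 and Tween-20, pH 5.5; Technique: absorbance at 630 nm, free phosphate colorimetry.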
In the case of CCc1ccc(NC(=O)CS(=O)CC(=O)NCCCc2ccccc2)cc1 (stereo not drawn), the inhibition is reported as 93.8% (active). In the case of COc1ccc(OC)c(NC(=O)CSc2nc(-c3ccccc3)cc(=O)[nH]2)c1, the inhibition is reported as -9.58% (inactive). With CC1=NN(C(=O)CCc2ccccc2O)C(O)(C(F)(F)F)C1 (stereo not drawn) the inhibition was -13.9% (inactive). With O=C(CCNC(=O)c1ccccc1)NN=Cc1ccc(Br)o1 the inhibition was 45% (active). For C[C@H](CO)N1C[C@H](C)[C@@H](CN(C)C(=O)NC2CCCCC2)Oc2ccc(NC(=O)c3ccncc3)cc2C1=O, the inhibition was 6.94% (inactive). In the case of COc1cc(/C=C/C2=CC(C)(C)NC(=S)N2)cc(OC)c1OC, the inhibition is reported as -11.8% (inactive). In the case of CC(=O)Nc1ccc(N2C(=O)CCC2=O)cc1C, the inhibition is reported as -5.6% (inactive). With CCOC(=O)C1CCCN(C(=O)CN(c2ccc(OC)cc2)S(=O)(=O)c2c(C)noc2C)C1 (stereo not drawn) the inhibition was -13.6% (inactive). C[n+]1ccc(C(=O)NCc2ccccc2)cc1 was tested, and the inhibition was 80.1% (active). CCCCSc1nnc(-c2ccc(C)cc2)o1 was tested, and the inhibition was -16.3% (inactive). With Cc1oc2c(C)c3oc(=O)c(CC(=O)N[C@@H](CC(C)C)C(=O)N[C@@H](Cc4ccccc4)C(=O)O)c(C)c3cc2c1C the inhibition was 80.1% (active). For COc1cccc2cc(-c3cc(=O)oc4cc(C)c(O)cc34)oc12, the inhibition was 57.7% (active). With Cc1ccc(CCNC(=O)c2ccc3nc4ccccc4c(=O)n3c2)cc1 the inhibition was 41.5% (active). For NC(=O)NC(=O)CSc1nc2cc([N+](=O)[O-])ccc2n1-c1cccc(C(F)(F)F)c1, the inhibition was -1.8% (inactive). For COc1cccc(CNS(=O)(=O)c2csc(C(N)=O)c2)c1, the inhibition was -12.2% (inactive). In the case of COC(=O)C[n+]1cccc2ccccc21, the inhibition is reported as 21% (inactive). With COc1ccc(OCC(=O)NNC(=O)c2ccc(-c3ccccc3)cc2)cc1 the inhibition was 67.5% (active). With Cc1c([N+](=O)[O-])c(N)nn1C the inhibition was 3.58% (inactive). With COc1ccc(NC(=O)N(C)C[C@H]2Oc3ccc(NC(=O)C4CC4)cc3C(=O)N([C@H](C)CO)C[C@@H]2C)cc1 the inhibition was 2.35% (inactive). For C[N+](C)(C)CCNC(=O)c1cc[n+](Cc2ccccc2)c(/C=N/O)c1, the inhibition was 83.3% (active). For CCOc1ccc2nc(N(CCCN(C)C)C(=O)c3ccc(C(=O)c4ccccc4)cc3)sc2c1, the inhibition was -4.94% (inactive). In the case of COc1ccc(S(=O)(=O)c2c[nH]c(=S)[nH]c2=O)cc1Cl, the inhibition is reported as 40.6% (active). For Cc1ccc(N=Cc2c(O)n(-c3nccs3)c(=O)c3ccccc23)c(C)c1, the inhibition was -12.9% (inactive). For O=C(N/N=C/c1ccco1)c1ccc(C(=O)N/N=C/c2ccco2)o1, the inhibition was 56.8% (active). In the case of COc1ccc(N2CCN(C(=O)CSc3nc4cc(OC)c(OC)cc4cc3C#N)CC2)cc1, the inhibition is reported as 25.3% (inactive). For O=[N+]([O-])c1cc(S(=O)(=O)Nc2cccc(Cl)c2)ccc1N=Nc1c(O)[nH]c2ccccc12, the inhibition was 8.78% (inactive). With Cc1ccc(NC(=O)c2cc(-c3ccc(C)o3)nc3ccccc23)nc1 the inhibition was 67.9% (active). With N/C(=N\OC(=O)N1c2ccccc2Sc2ccccc21)c1ccc(Br)cc1 the inhibition was 46.1% (active). COc1cc(SC)ccc1C(=O)NNC(=O)C1COc2ccccc2O1 (stereo not drawn) was tested, and the inhibition was 5.11% (inactive). Cc1ccc(S(=O)(=O)Nc2ccc3c(c2)C(=O)N([C@H](C)CO)C[C@@H](C)[C@@H](CN(C)C(=O)Nc2cccc4ccccc24)O3)cc1 was tested, and the inhibition was 5.11% (inactive). With CC(NC(=O)CC1SC(N)=NC1=O)c1ccccc1 (stereo not drawn) the inhibition was -28.8% (inactive). With O=C(COC(=O)c1ccc(F)cc1F)Nc1ncccn1 the inhibition was 52.5% (active). With O=C(CNC(=O)C(c1ccccc1)c1ccccc1)N/N=C\c1ccc2c(c1)OCO2 the inhibition was -8.05% (inactive). For O=c1[nH]n(-c2ccc([N+](=O)[O-])cc2)c(=O)c2ccccc12, the inhibition was 46.7% (active). In the case of CS(=O)(=O)C1=NN2C(=N)/C(=C\c3ccc(OCCOc4ccccc4)cc3)C(=O)N=C2S1, the inhibition is reported as 72% (active). CCC(=O)Nc1ccccc1N1CCN(S(C)(=O)=O)CC1 was tested, and the inhibition was -7.14% (inactive). For ON=C1/C(=N\O)CC2(C/C1=N/O)OCCO2, the inhibition was 36.9% (active). In the case of O=C(NN1C(=O)C2C3C=CC(O3)C2C1=O)c1ccccc1 (stereo not drawn), the inhibition is reported as -10.8% (inactive). In the case of Cc1cc(C(=O)OCC(=O)NCc2ccco2)c(C)n1-c1ccccc1, the inhibition is reported as 67.3% (active). CCOC(=O)C1=C(C)c2ccccc2OC1(C)C(=O)OCC (stereo not drawn) was tested, and the inhibition was 39.1% (active). With Cc1ccc(C(=O)NNC(=O)c2cc3cc4ccccc4nc3s2)cc1 the inhibition was 61% (active). O=C(Nc1cccc(F)c1)c1cc(-c2ccco2)nc2ccccc12 was tested, and the inhibition was 50.4% (active). With O=C(COC(=O)c1cnc(Cl)c(Cl)c1)NCc1ccco1 the inhibition was 44.4% (active). With O=c1c2cc(-c3ccccc3)sc2nc2n1N=C(c1cccs1)CS2 the inhibition was 38.4% (active). With CCOc1ccccc1/C=c1\sc2nc(-c3ccco3)nn2c1=O the inhibition was 61% (active). For COC(=O)c1ccccc1NC(=O)C1(S(=O)(=O)c2ccc(Cl)cc2)CC1, the inhibition was -25% (inactive). Cc1ccc(CCCOC(=O)C[N+]2(C)CCCC2)cc1 was tested, and the inhibition was 78.5% (active). With COc1ccc(NC(=O)CN(C)C(=O)/C=C/c2cn(Cc3ccccc3)nc2-c2cccnc2)cc1 the inhibition was 84.6% (active). In the case of Cc1ccc(NC(=O)COC(=O)C2C3CC4OC(=O)C2C4C3)cc1Cl (stereo not drawn), the inhibition is reported as -2.24% (inactive). In the case of COCCCn1c(Cc2csc(Nc3cccc(Cl)c3)n2)nnc1SCC(=O)OC1CCCCC1, the inhibition is reported as 59.1% (active). With O=C1NN(c2ccccc2)C(=O)/C1=C/c1ccc(-c2cccc(C(=O)O)c2)o1 the inhibition was 72.6% (active). In the case of Cc1nn(-c2cc(Cl)ccc2N)c(=O)c2ccccc12, the inhibition is reported as 32.6% (active). In the case of CC[n+]1c(C)n(-c2ccccc2)c2ccc(NC(C)=O)cc21, the inhibition is reported as 85.8% (active). Cc1cc(/C=C2\SC(=O)N(C)C2=O)c(C)n1-c1cccc(C(=O)O)c1 was tested, and the inhibition was 38.7% (active). For CN(c1ccccc1)S(=O)(=O)c1ccc(Cl)c(C(=O)OCC(=O)NCc2ccco2)c1, the inhibition was 56.5% (active). With COCCCNc1nc2ccccc2nc1NS(=O)(=O)c1ccc(F)cc1 the inhibition was -5.57% (inactive). CC1=NNC(=O)C1CCC(=O)N/N=C\c1cccc(Cl)c1 (stereo not drawn) was tested, and the inhibition was -18.8% (inactive). O=C(Nc1cccnc1)c1cc2cc(Br)ccc2oc1=O was tested, and the inhibition was 68.8% (active). In the case of C=CC1C(OC2OC(CO)C(O)C(O)C2O)OC=C(C(=O)OC)C1CC1CC(=O)CC(CC(=O)CCc2ccc(O)cc2)O1 (stereo not drawn), the inhibition is reported as -13.1% (inactive). For O=C(Nc1cc(S(=O)(=O)N2CCCCC2)ccc1Cl)C1COc2ccccc2O1 (stereo not drawn), the inhibition was 65.1% (active). Nn1cnnc1N/N=C/c1cc([N+](=O)[O-])c(Cl)cc1Cl was tested, and the inhibition was 86.2% (active). For CC(C)CCOc1ccc(C(=O)C[N+]2(C)CCOCC2)cc1, the inhibition was 98.7% (active). In the case of O=S(=O)(Nc1ccccc1Cl)c1cccc2nsnc12, the inhibition is reported as 48.1% (active). With O=C(c1ccc(CS(=O)(=O)c2ccccc2)o1)N1CCN(c2ccccc2)CC1 the inhibition was 59.1% (active). C=Cc1ccc(C(=O)N2CCCC(CCC(=O)N3CCN(c4ccccn4)CC3)C2)cc1 (stereo not drawn) was tested, and the inhibition was 67% (active). In the case of O=C(c1cc2c(s1)CCC2)N1CCN(c2ccccc2)CC1, the inhibition is reported as 31.4% (active). COc1ccc(Cl)cc1NC(=O)CCS(=O)(=O)c1ccc(Br)cc1 was tested, and the inhibition was 62.9% (active). In the case of Cc1ccccc1NC(=O)CN1C(=O)N/C(=C\c2cccn2-c2cccc(C(=O)O)c2)C1=O, the inhibition is reported as 82.2% (active). Cn1c(N)c(C(=O)COC(=O)c2ccc3ccccc3c2)c(=O)n(C)c1=O was tested, and the inhibition was -18.1% (inactive). With N#CC1=C(SCc2ccccc2)NC(=O)C(C#N)C12CCCC2 (stereo not drawn) the inhibition was 9.2% (inactive). With COc1ccc(Cl)cc1C=CC=NNC(=O)c1ccncc1 the inhibition was 38.5% (active). Cc1c(Cl)cnc(NC(=O)COC(=O)c2ccc(S(=O)(=O)NCc3ccco3)cc2)c1Cl was tested, and the inhibition was 67% (active). In the case of O=C(c1ccc2c(c1)OCO2)N1CCNc2ccccc2C1, the inhibition is reported as -27.2% (inactive). Cc1ccc(CN2CCN(c3ccccc3Cl)CC2)o1 was tested, and the inhibition was -20% (inactive). With O=C(COC(=O)CCC(=O)c1cccs1)NCc1ccco1 the inhibition was 75.5% (active). In the case of COc1ccc2[nH]c3c(C)c4cc[n+](C)cc4c(C)c3c2c1, the inhibition is reported as -2.43% (inactive). CCCc1nc(-c2cc3cc(C)ccc3[nH]c2=O)no1 was tested, and the inhibition was 84.7% (active). In the case of O=C(NNC(=O)c1ccc2ccccc2c1)c1ccc(Cl)cc1, the inhibition is reported as 57.2% (active). With O=C(CCC(=O)N/N=C/c1ccc(Br)o1)N/N=C/c1ccc(Br)o1 the inhibition was 40.3% (active). For Cc1ccc(Cc2nnc(SCC(=O)Nc3ccc(C)cc3C)[nH]c2=O)cc1, the inhibition was 39.7% (active). In the case of CN(CC(=O)Nc1cccc(F)c1)C(=O)C1CC(=O)N(CCc2ccccc2)C1 (stereo not drawn), the inhibition is reported as -11.8% (inactive). CSc1ccc(/C=N/NC(=O)c2cccc(Cl)c2)cc1 was tested, and the inhibition was 59.9% (active). In the case of Cc1ccc(SCC(=O)NC(=O)NCc2ccco2)c(C)c1, the inhibition is reported as 73.6% (active). In the case of COc1cc(Cl)cc(C2NC(=O)NC(C)=C2C(=O)NCc2ccccc2)c1O (stereo not drawn), the inhibition is reported as -19.7% (inactive) and -13.7% (inactive). For CC(=O)Nc1ccccc1Sc1ccc2c3c(cccc13)C(=O)N(c1ccc(C)cc1)C2=O, the inhibition was 0.82% (inactive). For CO/N=C(\C(=O)N[C@@H]1C(=O)N2C(C(=O)O)=C(COC(C)=O)CS[C@H]12)c1csc(N)n1 (stereo in doubt), the inhibition was 43.7% (active). O=C(O)c1ccc(N/N=C/c2ccc3ncccc3c2)cc1 was tested, and the inhibition was 39.7% (active). For Cc1ccc(/C=C/C(=O)Nc2ccc([N+](=O)[O-])c(NC(=O)/C=C/c3ccc(C)o3)c2)o1, the inhibition was 66.7% (active). O=C(Cn1cc(/C=N/NC(=O)c2cccc(C(F)(F)F)c2)c2ccccc21)Nc1ccc(F)cc1 was tested, and the inhibition was 39.4% (active). Cc1ccc(C2(C)NC(=O)N(CC(=O)Nc3ccccc3C(=O)N3CCCCC3)C2=O)cc1 (stereo not drawn) was tested, and the inhibition was -13.7% (inactive). For O=C(COC(=O)c1ccccc1O)NCc1ccco1, the inhibition was 59.3% (active). In the case of N#Cc1ccc(C(=O)Nc2cccc3cccnc23)c(F)c1, the inhibition is reported as 3.88% (inactive). O=C(Nc1cccc(F)c1)[C@@H]1CCCN1 was tested, and the inhibition was 0.82% (inactive).
